ChEMBL document CHEMBL4339192, “De Novo Designed Amphipathic α-Helical Antimicrobial Peptides Incorporating Dab and Dap Residues on the Polar Face To Treat the Gram-Negative Pathogen, Acinetobacter baumannii” (J Med Chem, 2019)
In brackets after ≈: the same amount, converted by molar mass. Where a SMILES comes first, the peptide text is derived from it. [ ]: non-standard residue; d: D form.

What was measured:
Type in all cases: functional
Acinetobacter baumannii [1] = test: Antibacterial activity against Acinetobacter baumannii 649 measured after 24 hrs in presence of 25% human serum by microtiter dilution method; settings: Acinetobacter baumannii, 649, 24 h
Procedure, shortened: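 Blood strain 649 was tested by MH broth microdilution with and without 25% (v/v) human serum added to the medium. The test used a final inoculum of 5 × 10^5 cfu/mL and incubation at 37 °C. The ratio is the MIC in serum over the MIC in MH alone.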

Acinetobacter baumannii [2] = test: Antibacterial activity against Acinetobacter baumannii 649 measured after 24 hrs by microtiter dilution method; settings: Acinetobacter baumannii, 649, 24 h
Procedure, shortened: (§1)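 Broth microdilution in Mueller-Hinton (MH) medium. […] Plates were incubated 24 h at 37 °C. MIC was the lowest peptide concentration that inhibited growth, based on three sets of replicates.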

Acinetobacter baumannii [3] = test: Antibacterial activity against polymyxin B/colistin-resistant Acinetobacter baumannii M89955 measured after 24 hrs by microtiter dilution method; procedure, shortened: as §1
Acinetobacter baumannii [4] = test: Antibacterial activity against polymyxin B/colistin-resistant Acinetobacter baumannii M89953 measured after 24 hrs by microtiter dilution method; procedure, shortened: as §1
Acinetobacter baumannii [5] = test: Antibacterial activity against polymyxin B/colistin-resistant Acinetobacter baumannii M89952 measured after 24 hrs by microtiter dilution method; procedure, shortened: as §1
Acinetobacter baumannii [6] = test: Antibacterial activity against polymyxin B/colistin-resistant Acinetobacter baumannii M89951 measured after 24 hrs by microtiter dilution method; procedure, shortened: as §1
Acinetobacter baumannii [7] = test: Antibacterial activity against polymyxin B/colistin-resistant Acinetobacter baumannii M89941 measured after 24 hrs by microtiter dilution method; procedure, shortened: as §1
Acinetobacter baumannii [8] = test: Antibacterial activity against Acinetobacter baumannii isolate 1001611 measured after 24 hrs by microtiter dilution method; settings: isolate 1001611, 24 h; procedure, shortened: as §1
Acinetobacter baumannii [9] = test: Antibacterial activity against Acinetobacter baumannii isolate 1007660 measured after 24 hrs by microtiter dilution method; settings: isolate 1007660, 24 h; procedure, shortened: as §1
Acinetobacter baumannii [10] = test: Antibacterial activity against Acinetobacter baumannii isolate 1021371 measured after 24 hrs by microtiter dilution method; settings: isolate 1021371, 24 h; procedure, shortened: as §1
Acinetobacter baumannii [11] = test: Antibacterial activity against Acinetobacter baumannii isolate 952654 measured after 24 hrs by microtiter dilution method; settings: isolate 952654, 24 h; procedure, shortened: as §1
Acinetobacter baumannii [12] = test: Antibacterial activity against Acinetobacter baumannii isolate 9383370 measured after 24 hrs by microtiter dilution method; settings: isolate 9383370, 24 h; procedure, shortened: as §1
Acinetobacter baumannii [13] = test: Antibacterial activity against Acinetobacter baumannii isolate 961997 measured after 24 hrs by microtiter dilution method; settings: isolate 961997, 24 h; procedure, shortened: as §1
Acinetobacter baumannii [14] = test: Antibacterial activity against Acinetobacter baumannii isolate 1002956 measured after 24 hrs by microtiter dilution method; settings: isolate 1002956, 24 h; procedure, shortened: as §1
Acinetobacter baumannii [15] = test: Antibacterial activity against Acinetobacter baumannii isolate 977751 measured after 24 hrs by microtiter dilution method; settings: isolate 977751, 24 h; procedure, shortened: as §1
Acinetobacter baumannii [16] = test: Antibacterial activity against Acinetobacter baumannii isolate 1035166 measured after 24 hrs by microtiter dilution method; settings: isolate 1035166, 24 h; procedure, shortened: as §1
Acinetobacter baumannii [17] = test: Antibacterial activity against Acinetobacter baumannii isolate 1010282 measured after 24 hrs by microtiter dilution method; settings: isolate 1010282, 24 h; procedure, shortened: as §1
Acinetobacter baumannii [18] = test: Antibacterial activity against Acinetobacter baumannii isolate 1010245 measured after 24 hrs by microtiter dilution method; settings: isolate 1010245, 24 h; procedure, shortened: as §1
Acinetobacter baumannii [19] = test: Antibacterial activity against Acinetobacter baumannii isolate 1017395 measured after 24 hrs by microtiter dilution method; settings: isolate 1017395, 24 h; procedure, shortened: as §1
Acinetobacter baumannii [20] = test: Antibacterial activity against Acinetobacter baumannii isolate 968886 measured after 24 hrs by microtiter dilution method; settings: isolate 968886, 24 h; procedure, shortened: as §1
Acinetobacter baumannii [21] = test: Antibacterial activity against Acinetobacter baumannii isolate 964304 measured after 24 hrs by microtiter dilution method; settings: isolate 964304, 24 h; procedure, shortened: as §1
Acinetobacter baumannii [22] = test: Antibacterial activity against Acinetobacter baumannii isolate 963659 measured after 24 hrs by microtiter dilution method; settings: isolate 963659, 24 h; procedure, shortened: as §1
Acinetobacter baumannii [23] = test: Antibacterial activity against Acinetobacter baumannii isolate 963618 measured after 24 hrs by microtiter dilution method; settings: isolate 963618, 24 h; procedure, shortened: as §1
Acinetobacter baumannii [24] = test: Antibacterial activity against Acinetobacter baumannii isolate 1018887 measured after 24 hrs by microtiter dilution method; settings: isolate 1018887, 24 h; procedure, shortened: as §1
Acinetobacter baumannii [25] = test: Antibacterial activity against Acinetobacter baumannii isolate 1035794 measured after 24 hrs by microtiter dilution method; settings: isolate 1035794, 24 h; procedure, shortened: as §1
Acinetobacter baumannii [26] = test: Antibacterial activity against Acinetobacter baumannii isolate 965463 measured after 24 hrs by microtiter dilution method; settings: isolate 965463, 24 h; procedure, shortened: as §1
Acinetobacter baumannii [27] = test: Antibacterial activity against polymyxin B/colistin-resistant Acinetobacter baumannii M89963 measured after 24 hrs by microtiter dilution method; procedure, shortened: as §1
Acinetobacter baumannii [28] = test: Antibacterial activity against polymyxin B/colistin-resistant Acinetobacter baumannii M89949 measured after 24 hrs by microtiter dilution method; procedure, shortened: as §1

CC(=O)N[C@H](CCCCN)C(=O)N[C@H](CC(C)C)C(=O)N[C@H](CCCNC(=N)N)C(=O)N[C@H](CO)C(=O)N[C@H](CC(C)C)C(=O)N[C@H](CC(C)C)C(=O)N[C@H](CCCNC(=N)N)C(=O)N[C@@H](C(=O)N[C@H](CC(C)C)C(=O)N[C@H](CO)C(=O)N[C@H](CCCNC(=N)N)C(=O)N[C@H](C)C(=O)N[C@H](CCCCN)C(=O)N[C@H](C)C(=O)N[C@H](C)C(=O)N[C@H](CCCCN)C(=O)N[C@H](CC(C)C)C(=O)N[C@H](CCCNC(=N)N)C(=O)N[C@@H](C(=O)N[C@H](CC(C)C)C(=O)N[C@H](CC(C)C)C(=O)N[C@H](CCCNC(=N)N)C(=O)N[C@H](C)C(=O)N[C@H](CC(C)C)C(=O)N[C@H](CO)C(=O)N[C@H](CCCNC(=N)N)C(N)=O)[C@H](C)O)[C@H](C)O (Ac-[dK][dL][dR][dS][dL][dL][dR][dT][dL][dS][dR][dA][dK][dA][dA][dK][dL][dR][dT][dL][dL][dR][dA][dL][dS][dR]-NH2)
MIC (Acinetobacter baumannii [1]): 1.3 µM | MIC (Acinetobacter baumannii [2]): 0.7 µM (≈ 2.12 µg/mL) | MIC (Acinetobacter baumannii [3]; M89955, 24 h): 0.7 µM (≈ 2.12 µg/mL) | MIC (Acinetobacter baumannii [4]; M89953, 24 h): 0.7 µM (≈ 2.12 µg/mL) | MIC (Acinetobacter baumannii [5]; M89952, 24 h): 0.7 µM (≈ 2.12 µg/mL) | MIC (Acinetobacter baumannii [6]; M89951, 24 h): 0.7 µM (≈ 2.12 µg/mL) | MIC (Acinetobacter baumannii [7]; M89941, 24 h): 1.3 µM (≈ 3.94 µg/mL)

CC(=O)N[C@H](CCCCN)C(=O)N[C@H](CC(C)C)C(=O)N[C@H](CCCCN)C(=O)N[C@H](CO)C(=O)N[C@H](CC(C)C)C(=O)N[C@H](CC(C)C)C(=O)N[C@H](CCCCN)C(=O)N[C@@H](C(=O)N[C@H](CC(C)C)C(=O)N[C@H](CO)C(=O)N[C@H](CCCCN)C(=O)N[C@H](C)C(=O)N[C@H](CCCCN)C(=O)N[C@H](C)C(=O)N[C@H](C)C(=O)N[C@H](CCCCN)C(=O)N[C@H](CC(C)C)C(=O)N[C@H](CCCCN)C(=O)N[C@@H](C(=O)N[C@H](CC(C)C)C(=O)N[C@H](CC(C)C)C(=O)N[C@H](CCCCN)C(=O)N[C@H](C)C(=O)N[C@H](CC(C)C)C(=O)N[C@H](CO)C(=O)N[C@H](CO)C(N)=O)[C@H](C)O)[C@H](C)O (Ac-[dK][dL][dK][dS][dL][dL][dK][dT][dL][dS][dK][dA][dK][dA][dA][dK][dL][dK][dT][dL][dL][dK][dA][dL][dS][dS]-NH2)
MIC (Acinetobacter baumannii [1]): 0.7 µM | MIC (Acinetobacter baumannii [2]): 0.7 µM (≈ 1.98 µg/mL) | MIC (Acinetobacter baumannii [8]): 0.7 µM (≈ 1.98 µg/mL) | MIC (Acinetobacter baumannii [9]): 0.7 µM (≈ 1.98 µg/mL) | MIC (Acinetobacter baumannii [10]): 1.4 µM (≈ 3.95 µg/mL) | MIC (Acinetobacter baumannii [11]): 1.4 µM (≈ 3.95 µg/mL) | MIC (Acinetobacter baumannii [12]): 0.7 µM (≈ 1.98 µg/mL) | MIC (Acinetobacter baumannii [13]): 1.4 µM (≈ 3.95 µg/mL) | MIC (Acinetobacter baumannii [14]): 0.7 µM (≈ 1.98 µg/mL) | MIC (Acinetobacter baumannii [15]): 0.7 µM (≈ 1.98 µg/mL) | MIC (Acinetobacter baumannii [16]): 1.4 µM (≈ 3.95 µg/mL) | MIC (Acinetobacter baumannii [17]): 1.4 µM (≈ 3.95 µg/mL) | MIC (Acinetobacter baumannii [18]): 0.7 µM (≈ 1.98 µg/mL) | MIC (Acinetobacter baumannii [19]): 1.4 µM (≈ 3.95 µg/mL) | MIC (Acinetobacter baumannii [20]): 0.7 µM (≈ 1.98 µg/mL) | MIC (Acinetobacter baumannii [21]): 1.4 µM (≈ 3.95 µg/mL) | MIC (Acinetobacter baumannii [22]): 1.4 µM (≈ 3.95 µg/mL) | MIC (Acinetobacter baumannii [23]): 0.7 µM (≈ 1.98 µg/mL) | MIC (Acinetobacter baumannii [24]): 1.4 µM (≈ 3.95 µg/mL) | MIC (Acinetobacter baumannii [25]): 1.4 µM (≈ 3.95 µg/mL) | MIC (Acinetobacter baumannii [26]): 0.7 µM (≈ 1.98 µg/mL) | MIC (Acinetobacter baumannii [27]; M89963, 24 h): 0.7 µM (≈ 1.98 µg/mL) | MIC (Acinetobacter baumannii [3]; M89955, 24 h): 0.7 µM (≈ 1.98 µg/mL) | MIC (Acinetobacter baumannii [4]; M89953, 24 h): 1.5 µM (≈ 4.24 µg/mL) | MIC (Acinetobacter baumannii [5]; M89952, 24 h): 0.7 µM (≈ 1.98 µg/mL) | MIC (Acinetobacter baumannii [6]; M89951, 24 h): 0.7 µM (≈ 1.98 µg/mL) | MIC (Acinetobacter baumannii [28]; M89949, 24 h): 0.7 µM (≈ 1.98 µg/mL) | MIC (Acinetobacter baumannii [7]; M89941, 24 h): 0.7 µM (≈ 1.98 µg/mL)

COLISTIN
MIC (Acinetobacter baumannii [27]): > 28 µM | MIC (Acinetobacter baumannii [3]): > 28 µM | MIC (Acinetobacter baumannii [4]): > 28 µM | MIC (Acinetobacter baumannii [5]): > 28 µM | MIC (Acinetobacter baumannii [6]): > 28 µM | MIC (Acinetobacter baumannii [28]): > 28 µM | MIC (Acinetobacter baumannii [7]): > 28 µM
